Data reported in paper PMC2574800 (Bioorganic & medicinal chemistry, 2008).

Columns and labels:
[1] = tested on: murine leukemia L1210 cells; test: Cell growth inhibitory activity, L1210; format: cell-based; settings: Mus musculus, L1210, 48 h, read-out: IC50 (proliferation) L1210
Outline: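 Murine leukaemia L1210 cells grown with varying concentrations of test compound at 37 °C for two days; cell number counted on a Coulter counter. IC50 is the concentration inhibiting cell proliferation by 50%, taken from dose–response curves. Mean ± SE of at least three independent experiments.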

[2] = tested on: murine mammary carcinoma FM3A cells; test: Cell growth inhibitory activity, FM3A; format: cell-based; settings: Mus musculus, 48 h, read-out: IC50 (proliferation) FM3A
[3] = tested on: L1210, FM3A, Molt/4 and CEM cells; test: Cell growth inhibitory activity, range over the four cell lines; format: cell-based; settings: for IC50: read-out: IC50-values range against the four cell lines
Outline: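 Cells incubated with test compound at 37 °C for two days (L1210, FM3A) or three days (Molt 4, CEM). Cell number counted with a Coulter counter. IC50 taken as the concentration giving 50% inhibition of proliferation, from dose–response curves. Mean ± SE of at least three independent experiments.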

K562 cells = test: Flow cytometric analysis of cell cycle distribution; format: cell-based, human; settings: 24 h, compound at its 24 h IC50, propidium iodide
[4] = tested on: Bovine brain tubulin (colchicine site); test: Inhibition of [3H]colchicine binding to tubulin; settings: tubulin 1 μM, colchicine 5 μM, tested compound 1 μM

| SMILES | IC50 [1] | Effect on cell cycle distribution (K562 cells) | also measured |
| --- | --- | --- | --- |
| COc1ccc2c(N)c(C(=O)c3cc(OC)c(OC)c(OC)c3)n(C)c2c1 [Compound 4a] | 69 ± 37 nM | – | IC50 [2]: 97 ± 3 nM |
| COc1cc(C(=O)c2oc3cccc(OC)c3c2N)cc(OC)c1OC [Compound 5b, (3-Amino-4-methoxybenzofuran-2-yl)(3,4,5-trimethoxyphenyl)methanone] | – | – | Fold less active than 5d in the four cell lines ([3]; antiproliferative activity relative to 5d): over 10 fold |
| COc1ccc2c(N)c(C(=O)c3cc(OC)c(OC)c(OC)c3)[nH]c2c1 [Compound 3a] | 970 ± 24 nM | – | IC50 [2]: 1600 ± 30 nM |
| COc1ccc2c(N(C)C)c(C(=O)c3cc(OC)c(OC)c(OC)c3)oc2c1 [Compound 5i, (3-(Dimethylamino)-6-methoxybenzofuran-2-yl) (3,4,5-trimethoxyphenyl)methanone] | – | accumulation of cells in G2-M | IC50 [3]: 48 to 75 nM |
| COc1ccc2c(NC(=O)CI)c(C(=O)c3cc(OC)c(OC)c(OC)c3)oc2c1 [Compound 5n, (3-iodoacetylamino-6-methoxybenzofuran-2-yl)(3,4,5-trimethoxyphenyl)methanone] | – | greatest percentage increase in the percentage of cells in apoptotic cells (subG0-G1 peak) | – |
| COc1ccc2c(NC(=O)CCl)c(C(=O)c3cc(OC)c(OC)c(OC)c3)oc2c1 [Compound 5l, (3-chloroacetylamino-6-methoxybenzofuran-2-yl)(3,4,5-trimethoxyphenyl)methanone] | – | accumulate in late S phase | – |
| COc1ccc2c(N)c(C(=O)c3cc(OC)c(OC)c(OC)c3)oc2c1 [Compound 5d, (3-Amino-6-methoxybenzofuran-2-yl)(3,4,5-trimethoxyphenyl)methanone] | – | accumulate in late S phase | IC50 [3]: 87 to 430 nM |
| COc1ccc(/C=C\c2cc(OC)c(OC)c(OC)c2)cc1O [CA-4 (1), combretastatin A-4] | 2.8 ± 1.1 nM | – | Colchicine binding % ± SD (inhibition of [3H]colchicine binding) [4]: 86 ± 3% |
